# Compound activity as filed in PubChem BioAssay.
# Most compounds without a hit are left out; they make up all but 4% or so of the library.
# CHO parental Ca = ATP-evoked calcium signal inhibitors, parental CHO, primary screen, counter-screen for OX1R antagonist project, cell-based, fluorescence, Fluo-8 calcium dye; 330,000 compounds, 0.63% hits; inhibition, % at 5.6 µM; AID 463079, 2010; parental CHO-K1, ATP-induced calcium, Fluo-8 fluorescence;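 active = inhibition above that plate's mean sample inhibition plus 3 SD, cut at about 26% in these data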;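 note: 0% = ATP-challenged DMSO wells and 100% = DMSO wells without ATP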
#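 Material: Parental CHO cells | Reagent: ATP | Compound dosing: Single nominal dose of 5.6 µM per compound | Detection: Intracellular calcium via Fluo-8 no-wash fluorescent dye | Read-out: % inhibition of ATP-induced calcium mobilization | Benchmarks: Low control ATP plus DMSO, high control DMSO only | Replicates: Singlicate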
# OX1R antag-1 = antagonists of human orexin 1 receptor (OX1R) | Orexin/Hypocretin receptor type 1 (Homo sapiens), O43613 | OX1R-expressing cells, FRET antagonist read-out | inhibition, % at 6.6 µM | 330,000 compounds, 1.8% hits; in the data active = inhibition mostly above about 38%, no sharp cut-off; inactive = mostly below about 40%;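 note: 0% = agonist challenge alone and 100% = reference antagonist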
# OX1R antag-2 = OX1R (HCRTR1) antagonists, primary screen, fluorescence, CHO/OX1R cells, Fluo-8 calcium, orexin A; Orexin/Hypocretin receptor type 1 (Homo sapiens), O43613; Fluo-8 calcium fluorescence; inhibition, % at 5 µM; 330,000 compounds, 0.43% hits;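 active = inhibition above its plate's threshold, mean inhibition of all tested compounds on the plate plus 3 SD, cut at about 37% in these data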;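 note: 0% = orexin A challenge wells and 100% = SB-334867-A antagonist wells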
# TAAR1 agonist = human TAAR1 agonists, primary screen, Fluo-8 calcium fluorescence, CHO RD-HGA16 cells | AID 624467, 2012 | 360,000 compounds, 0.99% hits | Trace amine-associated receptor 1 (Homo sapiens), Q96RJ0 | activation, % at 3 µM | vehicle wells 0%, saturating PEA agonist 100%;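 active = activation above the mean activation of all test compounds in the run plus 3 SD, cut at about 38% in these data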
# Target sequence (Q96RJ0 whole entry, looked up): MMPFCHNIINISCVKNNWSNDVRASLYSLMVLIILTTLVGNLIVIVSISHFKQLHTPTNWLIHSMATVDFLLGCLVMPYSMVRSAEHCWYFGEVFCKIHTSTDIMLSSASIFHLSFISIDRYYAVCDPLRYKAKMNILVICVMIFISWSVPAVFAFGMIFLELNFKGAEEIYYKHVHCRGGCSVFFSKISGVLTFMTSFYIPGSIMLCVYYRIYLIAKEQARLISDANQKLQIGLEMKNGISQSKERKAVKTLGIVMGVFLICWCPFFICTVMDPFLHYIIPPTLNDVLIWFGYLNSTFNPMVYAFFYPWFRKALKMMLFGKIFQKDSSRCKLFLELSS
#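 test system = CHO RD-HGA16 cells carrying human TAAR1 plus Gα16 | schedule = 17-24 h seeding, 75 min 37 °C dye, 30 min RT | compound dosing = 3 µM single concentration | control set = DMSO and PEA EC100 | replicates = n 1 | signal = Fluo-8 fluorescence, 5 s baseline then 140 s kinetic read | measure = percent activation vs PEA EC100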
# TAAR1 antagonist = human TAAR1 antagonists, primary screen, Fluo-8 calcium fluorescence, CHO RD-HGA16 cells | Trace amine-associated receptor 1 (Homo sapiens), Q96RJ0 | antagonist | inhibition, % at 3 µM | 360,000 compounds, 1.5% hits | AID 624466, 2012;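 active = inhibition above a per-plate cutoff, the mean inhibition of test compounds on that plate plus 3 SD, cut at about 49% in these data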;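 note: 0% = DMSO plus EC80 beta-PEA response and 100% = DMSO alone without agonist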
#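 System: RD-HGA16 CHO cells with stable hTAAR1 and Gα16 | Probe or stimulus: EC80 β-phenethylamine stimulus | Dosing: 3 µM, single point | Times: Dye loading 75 min at 37 °C, then 30 min room temperature | Measured by: Fluo-8 calcium-sensitive fluorescence | Read-out basis: % inhibition of agonist calcium response | Replicates: n of 1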
# NTR1 agonist = agonists of human NTR1, primary screen, imaging, U2OS cells, beta-arrestin-GFP, high content. NTR1-U2OS beta-arrestin-GFP spot imaging, agonist mode. activation, % at 20 µM. 330,000 compounds, 0.17% hits. AID 493036, 2011;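 active = activation at or above 40% of the spot to cytoplasm intensity ratio, with at least 20 cells analyzed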;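 note: 0% = DMSO without peptide and 100% = 100 nM NTR1 peptide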
# Target sequence (P30989 whole entry, looked up): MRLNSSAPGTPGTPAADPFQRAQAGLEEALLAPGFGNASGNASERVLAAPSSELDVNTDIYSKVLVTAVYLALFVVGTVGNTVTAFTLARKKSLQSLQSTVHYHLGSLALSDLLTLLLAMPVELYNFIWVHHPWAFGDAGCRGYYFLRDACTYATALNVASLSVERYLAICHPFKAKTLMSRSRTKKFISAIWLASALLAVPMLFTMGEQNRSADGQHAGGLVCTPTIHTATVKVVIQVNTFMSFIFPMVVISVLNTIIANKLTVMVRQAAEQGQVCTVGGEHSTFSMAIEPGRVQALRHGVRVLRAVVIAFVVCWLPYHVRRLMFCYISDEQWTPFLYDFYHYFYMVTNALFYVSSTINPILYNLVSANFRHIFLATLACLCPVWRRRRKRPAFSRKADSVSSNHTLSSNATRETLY
# Numbers without * were called inactive; · = not tested or not shown.
SMILES,CHO parental Ca,OX1R antag-1,OX1R antag-2,TAAR1 agonist,TAAR1 antagonist,NTR1 agonist
Cc1ccc(C(=O)NC(=S)Nc2cccnc2Cl)cc1,-13.6,17.3,-19.1,7.8,14.6,4.1
COC(=O)[C@]12C[C@H](CC(=O)NCCCN3CCCC3=O)C(=O)N(Cc3ccccc3)C1=C[C@H](C(C)(C)C)O[C@@H]2C,·,·,·,2.0,-11.4,·
O=c1cc(-c2ccccc2Cl)oc2c(NS(=O)(=O)c3cccs3)ccc(O)c12,-10.8,73.2*,16.2,0.9,40.0,1.8
Cc1cccc(NC(=O)c2ccc(N3C(=O)C4C5C=CC(C6CC56)C4C3=O)cc2)c1 (stereo not drawn),45.5*,17.6,32.9,11.9,68.5*,3.3
CCCCCCc1cc2cc(-c3nnc(-c4ccccc4OC)o3)c(=O)oc2cc1O,21.9,4.5,20.4,21.5,27.8,0.2
CC(C)Cn1c(N)c(C(=O)COC(=O)Cc2cccc(C(F)(F)F)c2)c(=O)n(C)c1=O,54.5*,28.9,8.2,7.6,40.8,3.5
O=C(/C=C/c1ccccc1)NC(NC(=S)Nc1ccc(Cl)cc1)C(Cl)(Cl)Cl (stereo not drawn),3.8,75.2,16.0,7.9,0.3,0.0
O=S1(=O)CCSC[C@@H](CNCc2ccco2)N1,·,·,·,1.3,-0.5,·
O=C(c1ccco1)N1CCN(c2c([N+](=O)[O-])nn(-c3ccc(Cl)cc3)[n+]2[O-])CC1,-18.4,42.2*,-18.1,-0.6,-15.4,3.0
CCOc1cc(-c2nc3ccccn3c2NCC2CCCO2)ccc1O (stereo not drawn),1.5,9.2,-11.8,24.4,56.9*,2.8
COc1ccccc1C(=O)Nc1nc(-c2ccc3c(c2)OCCO3)cs1,-10.8,46.8*,-43.0,6.9,11.4,6.9
C#Cc1cccc(Nc2nc(NCCOC)nc3ccsc23)c1,·,·,·,8.5,56.7*,·
O=C(NCc1cccc(Cl)c1)c1cccc2c(-c3cccnc3)coc12,·,·,·,6.1,55.3*,·
CC(C)[C@]1(c2ccccc2)ON(c2ccccc2C(F)(F)F)C1=O,-20.3,2.4,-34.9,·,·,0.1
CC(C)OCCCn1c(=N)c(C(N)=S)cc2c(=O)n3ccccc3nc21,-23.6,74.6*,-34.2,2.3,3.9,0.4
Cn1cnc([N+](=O)[O-])c1S(=O)(=O)Oc1ccc(Cl)cc1,·,·,·,7.8,15.9,·
N#Cc1ccc(S(=O)(=O)NC(=O)[C@H]2O[C@@H](n3ccc(=O)[nH]c3=O)[C@H](O)[C@@H]2O)cc1,·,·,·,1.6,-18.9,·
Cc1c(C=NCCOCc2ccccc2)cnn1C,-13.8,15.4,-66.7,41.7*,24.5,-0.2
COc1ccccc1-c1cc2nc(NCCc3ccncc3)ccn2n1,·,·,·,4.5,8.4,·
CC(C)(C)OC(=O)N1CCC(c2c(C(=O)NC3CC3)cnn2-c2ccc(Cl)cc2)CC1,-29.7,11.8,-17.7,1.2,-7.6,0.3
O=C(O)CNc1nc(NCc2ccc(Cl)cc2)ccc1[N+](=O)[O-],·,·,·,2.5,-10.7,·
Cc1ccc(OCC(=O)Nc2ccc([N+](=O)[O-])cn2)cc1C,41.6*,17.8,-7.5,-4.8,4.3,0.8
CC1(C)Cc2c(sc3nc4n(-c5ccccc5)cnn4c(=O)c23)CO1,4.2,3.0,-1.8,0.1,-25.4,2.6
O=C(Cc1cccs1)Nc1nnc(Cc2ccccc2)s1,-11.8,11.3,-28.2,19.0,11.4,-1.4
COc1cc(Br)cc2cc(C(=O)OC3CCN(C)CC3)c(=O)oc12,11.2,49.3*,-15.2,10.0,-1.1,-0.5
SMILES,CHO parental Ca,OX1R antag-1,OX1R antag-2,TAAR1 agonist,TAAR1 antagonist,NTR1 agonist
Cc1ccc(S(=O)(=O)N2CC3(O)CN(C(=O)OC(C)C)N(C(=O)OC(C)C)CC3(OC(=O)NCC3CCCCC3)C2)cc1 (stereo not drawn),·,·,·,4.5,44.5,·
Nc1nc2c(s1)CCc1c-2cnn1-c1ccccc1,-15.6,61.3*,4.8,·,·,-2.5
O=C(Nc1ccc(F)cc1)C1CCCN1S(=O)(=O)c1cccc2nsnc12 (stereo not drawn),-1.6,75.4*,24.9,0.2,-10.9,1.0
CCOc1ncccc1C(=O)Nc1ccc(C)c(S(=O)(=O)N2CCCCCC2)c1,34.4*,4.0,54.9*,3.6,39.5,9.1
Cc1csc(=Nc2cccnc2)n1CC1CCCCC1,-14.6,60.9,-3.1,-1.3,-0.1,4.9
Cc1cccc(N=C2NC(=O)c3cc([N+](=O)[O-])ccc32)c1,-6.5,69.7*,0.3,-0.8,13.2,0.0
C=CCN=C1NC(c2ccc(F)cc2)C(C(=O)OC)=C(C)N1C (stereo not drawn),·,·,·,4.1,-5.6,·
CC(C)n1cnc2c(NCc3ccccc3)cc(N[C@H](C)CO)cc21,-12.2,74.5*,5.7,·,·,-4.9
C=CCOc1ccccc1C(=O)/C=C1/C(=O)Nc2ccccc21,33.4*,20.0,17.0,1.6,11.6,50.4*
COC(=O)C(c1ccccc1)N(Cc1cccc(CN(C(C(=O)OC)c2ccccc2)S(C)(=O)=O)c1)S(C)(=O)=O (stereo not drawn),-10.6,28.0,-0.9,6.4,3.8,1.5
O=C(NNc1c2ccccc2nc2ccccc12)C(O)c1ccccc1 (stereo not drawn),-21.4,70.9*,-9.8,1.9,2.0,-0.6
CCC(=O)NCCCNc1nc2c(C)cccc2cc1C#N,-11.7,15.9,-21.5,12.0,-7.7,0.4
CC1CCN(S(=O)(=O)c2ccc(C(=O)NNC(=O)C3CC3)cc2)CC1,-7.6,8.7,-9.3,-0.1,-0.3,-0.3
COc1cccc(-c2ncc3ccccc3c2COC(=O)N2CCOCC2)c1,-18.7,11.8,-9.0,22.9,55.6*,2.4
CSc1nnc(-c2ccc([N+](=O)[O-])cc2)o1,-8.7,61.6*,-2.9,2.3,10.2,1.5
Cn1c(Cn2c(=O)sc3ccccc32)nnc1SCc1ccccc1F,42.6*,13.4,-14.6,-0.5,9.2,-1.9
O=C1CCCN1C(=O)CSc1ccc2ccccc2n1,-11.9,8.0,-24.5,7.9,-5.1,-0.8
CC(/C=N/NC(=O)c1sc(N)nc1C)=C\c1ccccc1,-13.7,25.9,-7.1,40.2*,-14.1,2.1
